TbMetRS inhib: Trypanosoma brucei MetRS inhibition | inhibition, % at 11.9 µM | 0.4% of 360,000 active | purified T. brucei MetRS, ATP depletion, Kinase-Glo luminescence;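 active = inhibition above a per-plate cutoff of the control wells' mean inhibition plus 3 SD, cut at about 5.5% in these data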;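 note: 0% = DMSO wells median and 100% = median of wells with control inhibitor compound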
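Assay system: T. brucei methionyl-tRNA synthetase, purified | Medium: HEPES buffer with MgCl2, KCl, DTT, spermine, BSA, pyrophosphatase | Compound: 11.9 µM single point | Incubation: 15 min enzyme-compound preincubation, 2 h reaction, 10 min detection, 25 °C | Measured by: Kinase-Glo luciferase luminescence reporting remaining unconsumed ATP | Measure: % inhibition normalized to control-well medians | Replication: Singlicate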
GC-B act: GC-B (human) receptor activation; HEK293-GC-B cells, CNP EC30, cGMP TR-FRET; 0% at EC30 CNP, 100% saturating CNP; activation, % at 10 µM; 0.11% of 370,000 active; AID 1920062;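 active = activation at 10 µM reaching about 35% in either raw or pattern-adjusted values, limit read from the data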
Target sequence (P20594 whole entry, looked up): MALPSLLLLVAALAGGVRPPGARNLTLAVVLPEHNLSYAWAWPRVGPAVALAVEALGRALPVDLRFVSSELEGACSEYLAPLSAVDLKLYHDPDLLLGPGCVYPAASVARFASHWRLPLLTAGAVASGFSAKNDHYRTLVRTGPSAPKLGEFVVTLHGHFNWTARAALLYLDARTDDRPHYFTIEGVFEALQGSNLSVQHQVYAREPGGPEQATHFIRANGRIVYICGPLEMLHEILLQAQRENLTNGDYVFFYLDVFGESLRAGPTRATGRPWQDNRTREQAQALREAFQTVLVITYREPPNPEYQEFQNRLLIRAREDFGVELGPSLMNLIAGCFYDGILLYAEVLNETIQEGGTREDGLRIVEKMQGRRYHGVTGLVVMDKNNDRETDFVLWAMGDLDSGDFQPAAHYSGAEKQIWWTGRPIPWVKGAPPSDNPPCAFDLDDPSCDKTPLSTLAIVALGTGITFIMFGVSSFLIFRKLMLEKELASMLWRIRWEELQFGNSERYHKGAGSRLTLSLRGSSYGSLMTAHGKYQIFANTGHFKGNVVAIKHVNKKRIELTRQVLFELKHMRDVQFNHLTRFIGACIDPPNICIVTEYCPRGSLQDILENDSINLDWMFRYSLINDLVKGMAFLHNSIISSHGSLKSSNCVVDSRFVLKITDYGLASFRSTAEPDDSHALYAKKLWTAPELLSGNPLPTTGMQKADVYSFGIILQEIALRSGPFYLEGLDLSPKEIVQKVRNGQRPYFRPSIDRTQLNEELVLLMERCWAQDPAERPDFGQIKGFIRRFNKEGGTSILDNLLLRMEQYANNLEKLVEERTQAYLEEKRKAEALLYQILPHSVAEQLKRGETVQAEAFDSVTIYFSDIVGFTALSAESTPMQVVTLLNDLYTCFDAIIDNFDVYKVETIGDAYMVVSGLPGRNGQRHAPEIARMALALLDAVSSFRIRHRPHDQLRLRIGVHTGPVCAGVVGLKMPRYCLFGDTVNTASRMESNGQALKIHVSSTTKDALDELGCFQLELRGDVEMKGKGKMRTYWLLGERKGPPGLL
MT1-MMP act inh: blocks activation of human MT1-MMP; GFP/RFP ratio change, % at 20 µM; AID 651647; P50281; 0.061% of 360,000 active; HT1080 RFP-PRO-GFP cells, GFP/RFP ratio fluorescence, overnight; percent of plate control window, DMSO zero;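 active = GFP/RFP ratio change of at least 30% with cell ATP level not reduced by more than half and red fluorescence within 50% of control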
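Compound: 20 µM single dose, 1% DMSO / System: HT1080 RFP-PRO-GFP cells / Controls: DMSO and RFP-L50D-GFP cell wells / Read-out basis: GFP/RFP fluorescence ratio / Schedule: overnight compound exposure at 37 °C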
Bfl-1 A1 inh: inhibitors of the anti-apoptotic protein A1, read as caspase activation | caspase activation, % (test concentration not listed) | MEF A1-2A-BIM cells, Caspase-Glo 3/7 luminescence, 3 h; percent of clofoctol response, vehicle zero | 0.066% of 330,000 active | AID 2462;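 active = over half of replicate activation scores above 10%, or exactly half above 10 with the replicate mean above 10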
GC-A act: GC-A (human) enzyme activation. P16066. HEK293 GC-A cells, cGMP TR-FRET, EC30 ANP; 0% at EC30 ANP, 100% saturating ANP. activation, % at 10 µM. 0.14% of 370,000 active; in the data active = activation above about 40%
SKN-1 inh: C. elegans SKN-1 inhibition. C. elegans VP596 Pgst-4::GFP/RFP ratio, acrylamide-induced, 24 h. inhibition, % at 21.8 µM. 0.49% of 360,000 active;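 active = interference check ratio from 0.5 to 1.5 plus GFP to RFP signal ratio inhibition reaching or exceeding a fixed threshold, cut at about 30% in these data, passing the limit was not always enough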
Starred values were filed as active, the others as inactive; nt = no result given. Only some compounds are listed: those with a hit (about 1.1% of all), similar ones and a draw of the others.

SMILES	TbMetRS inhib	GC-B act	MT1-MMP act inh	Bfl-1 A1 inh	GC-A act	SKN-1 inh
O=[N+]([O-])c1ccc(/C=C/C2=NN(c3ccccc3)C(c3ccco3)C2)o1 (stereo not drawn)	-1	-9	-32	nt	-10	33*
Fc1ccc(COc2ccc(-c3nnco3)cc2)c(Cl)c1	0	0	2	1	14	87*
CCn1c(=O)n2n(c1=O)[C@H]1C[N+](Cc3ccc4c(c3)OCO4)=C(N)NC1=C(C)C2	nt	-2	nt	nt	3	nt
COC(=O)c1sc(-c2ccc(Cl)cc2)cc1NC(=O)/C=C/C(=O)O	1	-9	-2	-1	47*	4
FC(F)(F)c1cc(Cl)c2nc(-c3ccccc3)cn2c1	0	-6	1	-12	0	41*
Cc1cc2cc(CNC(=S)Nc3ccc(OC(F)(F)F)cc3)ccc2n1C	-1	-3	50	-1	4	57*
O=C(CN1CCCc2ccccc21)NCc1ccccc1F	nt	4	nt	nt	-1	nt
Cc1cc(C)cc(NC(=O)O[C@@H]2CC[C@@]34CCCN3C(=O)CCC[C@H]4C2)c1	nt	-5	nt	nt	2	nt
CCOC(=O)NC(=O)CSc1nc2ccccc2[nH]1	0	-1	-4	1	4	-4
N#Cc1cncc(C#Cc2ccccc2)c1	0	-4	-4	-1	-1	61*
Cn1c(=O)cc(OCCCC(=O)Nc2cc(-c3cn[nH]c3)ccn2)c2ccccc21	nt	-2	nt	nt	-2	nt
O=C(Nc1cccc(OC(F)(F)F)c1)C1Cc2c(-c3ccc4c(c3)OCO4)ccnc2O1 (stereo not drawn)	0	13	-2	nt	9	13
CC(c1ccccc1)N1C(=O)c2cccnc2C1=O (stereo not drawn)	1	1	3	1	-1	39*
COc1cc(SC)ccc1C(=O)Nc1ccc(Cl)cn1	-1	-6	-2	1	-8	35*
O=C(Nc1cccc([N+](=O)[O-])c1)c1ccc2c(c1)C(=O)N(c1ccccn1)C2=O	0	10	2	0	42*	7
Cc1ccc(C(=O)n2nc(-c3cccnc3)nc2N)cc1	0	-2	2	0	0	37*
Cc1ccccc1Nc1cc2ccccc2c(=O)[nH]1	13*	nt	-24	1	nt	2
CC(C)C(=O)NCCc1nc(-c2ccccc2Cl)no1	0	4	8	0	-1	36*
CCn1c(/N=C/c2ccccc2NS(=O)(=O)c2ccc(C)cc2)nc2ccccc21	6.5*	nt	1	1	nt	5
CCOC(=O)[C@]12CCCCC/C=C\1N(CCc1ccc(Cl)cc1)C(=O)[C@H]2CC(=O)NCC12CC3CC(CC(C3)C1)C2	nt	-7	nt	nt	0	nt
O=C(COC(=O)CCNS(=O)(=O)c1ccccc1)Nc1ccc(OC(F)F)cc1	0	2	-2	0	-2	45*
COc1ccc(C2C(C(=O)Nc3cc(OC)ccc3OC)CCC(=O)N2c2ccc(OC)cc2)cc1 (stereo not drawn)	nt	0	nt	nt	-3	nt
COc1ccc(Nc2nc(-c3ccc(OC)cc3)cs2)cc1	0	1	1	0	-4	7
CCCS(=O)(=O)N1CCCC(C(=O)NCc2cccnc2)C1 (stereo not drawn)	0	-3	3	0	4	5
COC/C=C/C1=CC2=CC(=O)C(C)(OC(=O)C3CCCC3)C(=O)C2=CO1 (stereo not drawn)	0	-1	3	0	-8	36*
SMILES	TbMetRS inhib	GC-B act	MT1-MMP act inh	Bfl-1 A1 inh	GC-A act	SKN-1 inh
O=C(Nc1nc2cc3c(cc2s1)OCO3)c1cccc(N2C(=O)CCC2=O)c1	0	3	0	-1	40	-5
Cc1ccc(NC(=S)NC(=O)C2CCCC2)cc1C	0	7	-2	0	-1	0
COC(=O)c1cn(NC(=O)C2COc3ccccc3O2)c(=O)c2ccccc12 (stereo not drawn)	-1	6	nt	1	2	36*
CN(C)CCNC(=O)C1Cc2c(-c3ccccc3Oc3ccccc3)ccnc2O1 (stereo not drawn)	0	-3	2	nt	-3	-4
Cc1cccc(N(C)C(=O)c2cnn(-c3ccccc3)c2C)c1	-1	-4	-3	1	-3	10
CCOC(=O)c1c(C)[nH]c(C(=O)OCC(=O)N2CCN(S(=O)(=O)c3ccccc3)CC2)c1C	-1	0	-3	1	-8	42*

From PubChem BioAssay
